Measurements from ChEMBL document CHEMBL4316592, “Synthesis of new derivatives of boehmeriasin A and their biological evaluation in liver cancer” (Eur J Med Chem, 2019).
The source made the active and inactive calls. The rule behind the calls is not given here.

Tests used:
[1] = target: T1, Mitogen-activated protein kinase kinase kinase 5 (Homo sapiens) (UniProt Q99683); assay: Inhibition of ASK1 Ser-966 phosphorylation in human HuH7 cells at 1 uM after 24 to 72 hrs by Western blot analysis; assay type: cell-based
T1 sequence (whole entry): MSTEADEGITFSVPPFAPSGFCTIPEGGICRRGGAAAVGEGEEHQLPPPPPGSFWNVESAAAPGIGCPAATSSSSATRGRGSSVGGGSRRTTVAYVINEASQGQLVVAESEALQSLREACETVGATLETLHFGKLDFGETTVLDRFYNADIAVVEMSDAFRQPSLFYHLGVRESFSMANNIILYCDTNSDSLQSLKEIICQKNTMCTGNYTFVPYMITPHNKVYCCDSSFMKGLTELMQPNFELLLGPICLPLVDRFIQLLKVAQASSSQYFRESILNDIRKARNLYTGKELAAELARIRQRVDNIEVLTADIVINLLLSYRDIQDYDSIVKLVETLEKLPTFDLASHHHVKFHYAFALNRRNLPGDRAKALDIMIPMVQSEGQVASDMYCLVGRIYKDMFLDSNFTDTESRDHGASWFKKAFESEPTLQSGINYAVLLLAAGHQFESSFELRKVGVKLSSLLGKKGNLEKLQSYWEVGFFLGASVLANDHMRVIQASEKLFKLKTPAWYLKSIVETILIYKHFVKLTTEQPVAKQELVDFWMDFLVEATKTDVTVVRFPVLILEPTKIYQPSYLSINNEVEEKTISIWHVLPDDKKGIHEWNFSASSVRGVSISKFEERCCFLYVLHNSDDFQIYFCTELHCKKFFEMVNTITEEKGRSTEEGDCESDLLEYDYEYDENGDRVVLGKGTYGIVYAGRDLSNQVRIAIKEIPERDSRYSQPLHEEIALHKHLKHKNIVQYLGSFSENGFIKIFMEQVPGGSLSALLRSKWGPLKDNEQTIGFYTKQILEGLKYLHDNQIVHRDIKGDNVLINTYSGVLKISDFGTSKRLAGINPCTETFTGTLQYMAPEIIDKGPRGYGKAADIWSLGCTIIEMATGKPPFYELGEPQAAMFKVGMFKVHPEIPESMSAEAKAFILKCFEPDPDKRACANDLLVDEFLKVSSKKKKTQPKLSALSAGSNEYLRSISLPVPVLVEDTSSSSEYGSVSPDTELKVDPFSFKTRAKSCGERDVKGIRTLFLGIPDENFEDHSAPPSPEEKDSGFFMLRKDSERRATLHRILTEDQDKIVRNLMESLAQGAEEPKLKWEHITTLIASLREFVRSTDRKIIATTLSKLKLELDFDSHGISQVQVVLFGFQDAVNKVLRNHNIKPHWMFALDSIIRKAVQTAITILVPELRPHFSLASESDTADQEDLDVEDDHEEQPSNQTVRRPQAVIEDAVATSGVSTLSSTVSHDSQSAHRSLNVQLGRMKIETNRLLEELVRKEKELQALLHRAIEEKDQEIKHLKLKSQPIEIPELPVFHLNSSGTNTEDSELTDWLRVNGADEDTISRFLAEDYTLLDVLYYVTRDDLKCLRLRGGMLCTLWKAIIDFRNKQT

Mahlavu [2] = assay: Cell cycle arrest in human Mahlavu cells assessed as accumulation of cells at S phase at 1 uM after 72 hrs by propidium iodide staining-based flow cytometric analysis (reference value: 13%); assay type: functional
Huh-7 [3] = assay: Induction of apoptosis in human HuH7 cells assessed as early apoptotic cells at 1 uM after 72 hrs by Annexin V-FITC/propidium iodide staining-based flow cytometric analysis (reference value: 0.03%); assay type: functional
Huh-7 [4] = assay: Induction of apoptosis in human HuH7 cells assessed as late apoptotic cells at 1 uM after 72 hrs by Annexin V-FITC/propidium iodide staining-based flow cytometric analysis (reference value: 2.34%); assay type: functional
Huh-7 [5] = assay: Cell cycle arrest in human HuH7 cells assessed as accumulation of cells at G2/M phase at 1 uM after 24 hrs by propidium iodide staining-based flow cytometric analysis (reference value: 37.3%); assay type: functional
[6] = target: T1, Mitogen-activated protein kinase kinase kinase 5 (Homo sapiens); assay: Inhibition of ASK1 Ser-966 phosphorylation in human Mahlavu cells at 1 uM after 24 to 72 hrs by Western blot analysis; assay type: cell-based
Huh-7 [7] = assay: Cell cycle arrest in human HuH7 cells assessed as accumulation of cells at S phase at 1 uM after 24 hrs by propidium iodide staining-based flow cytometric analysis (reference value: 14.2%); assay type: functional
Huh-7 [8] = assay: Cytotoxicity against human HuH7 cells after 24 hrs by RTCA analysis; assay type: functional, cell-based; settings: Huh-7, 24 h
Summary of the method: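 xCELLigence impedance real-time growth assay. Huh7 (2000) or Mahlavu (1000) cells plated, treated after 24 h at log phase with a 2-fold dilution series (4 steps) from a top concentration of 1. Cell index recorded every 10 min for 24 h, then every 30 min. Growth inhibition normalized to DMSO; IC50 taken at 24, 48, 72 h.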

Mahlavu [9] = assay: Cell cycle arrest in human Mahlavu cells assessed as accumulation of cells at G2/M phase at 1 uM after 72 hrs by propidium iodide staining-based flow cytometric analysis (reference value: 20%); assay type: functional
Mahlavu [10] = assay: Cell cycle arrest in human Mahlavu cells assessed as accumulation of cells at G1 phase at 1 uM after 24 hrs by propidium iodide staining-based flow cytometric analysis (reference value: 33.8%); assay type: functional
MCF-12A = assay: Cytotoxicity against human MCF12A cells after 72 hrs by SRB assay; assay type: cell-based; settings: Homo sapiens, MCF-12A, 72 h; read-out: IC50
Huh-7 [11] = assay: Cell cycle arrest in human HuH7 cells assessed as accumulation of cells at subG1 phase at 1 uM after 24 hrs by propidium iodide staining-based flow cytometric analysis (reference value: 6.8%); assay type: functional
Mahlavu [12] = assay: Cytotoxicity against human Mahlavu cells after 72 hrs by SRB assay; assay type: functional, cell-based; settings: Homo sapiens, Mahlavu, 72 h; read-out: IC50
Summary of the method: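 SRB assay. Cells plated per well (HCT116 3000; Huh7, Hep3B, HepG2, MCF-7 2000; Mahlavu, FOCUS, SNU475 1000) and grown 24 h. Compounds came from 20 mM DMSO stocks and were tested in triplicate, 40 to 2,5 (or 2,5 to 0,03) per printed range, for 72 h. Cells fixed in 10% TCA, stained with 0.4% SRB, dye dissolved in 10 mM Tris, A515 read. IC50 derived after DMSO normalization.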

Mahlavu [13] = assay: Cell cycle arrest in human Mahlavu cells assessed as accumulation of cells at G2/M phase at 1 uM after 48 hrs by propidium iodide staining-based flow cytometric analysis (reference value: 22.3%); assay type: functional
Huh-7 [14] = assay: Induction of apoptosis in human HuH7 cells assessed as increase in cytochrome C levels at 1 uM by Hoechst staining-based assay; assay type: functional, cell-based
Huh-7 [15] = assay: Cell cycle arrest in human HuH7 cells assessed as accumulation of cells at G1 phase at 1 uM after 72 hrs by propidium iodide staining-based flow cytometric analysis (reference value: 51.6%); assay type: functional
Mahlavu [16] = assay: Down-regulation of cyclin-B1 protein expression in human Mahlavu cells at 1 uM after 24 to 72 hrs by Western blot analysis; assay type: functional, cell-based
Mahlavu [17] = assay: Induction of apoptosis in human Mahlavu cells assessed as late apoptotic cells at 1 uM after 72 hrs by Annexin V-FITC/propidium iodide staining-based flow cytometric analysis (reference value: 3.48%); assay type: functional

Structure (SMILES) | inhibition [1] | Activity (Mahlavu [2]) [%] | Activity (Huh-7 [3]) [%] | Activity (Huh-7 [4]) [%] | Activity (Huh-7 [5]) [%] | inhibition [6] | Activity (Huh-7 [7]) [%] | IC50 (Huh-7 [8]) [nM] | Activity (Mahlavu [9]) [%] | Activity (Mahlavu [10]) [%] | IC50 (MCF-12A) [nM] | Activity (Huh-7 [11]) [%] | IC50 (Mahlavu [12]) [nM] | Activity (Mahlavu [13]) [%] | Activity (Huh-7 [14]) | Activity (Huh-7 [15]) [%] | Activity (Mahlavu [16]) | Activity (Mahlavu [17]) [%]
COc1ccc2c3c(c4cc(OC)c(OC)cc4c2c1)CN1CCCC[C@@H]1C3 | Active | 9.1 | 0.1 | 16.15 | 27.4 | Active | 15.9 | 1400 | 49.9 | 43.8 | 70 | 13.6 | 16 | 16.6 | Active | 24.3 | Active | 12.74
COc1ccc2c3c(c4cc(OC)c(OC)cc4c2c1)CN1CCCCC1C3O (racemic) | Active | 10.2 | 0.2 | 17.97 | 32.1 | Active | 13.2 | 800 | 31.4 | 36.8 | < 2000 | 23.1 | 10 | 32.9 | Active | 17.9 | Active | 35.08
